Screening data from PubChem.
mABHD4 FP – ABHD4 (mouse) inhibition, primary FP screen; inhibition, % at 8.92 µM; hit rate 0.54% among 370,000; purified mABHD4, FP-Rh probe fluorescence polarization;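 active = inhibition exceeding the mean over every tested compound plus 3 SD, cut at about 30% in these data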;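 also: 0% = plate median of compound wells and 100% = S159A mutant with DMSO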
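Test system: mouse ABHD4 enzyme, wild type. Reagent: FP-Rh fluorescent activity-based probe, added after compound pre-incubation. Timing: pre-incubation 45 min, probe exposure 60 min, at 25 °C. Technique: FP readout, ex 525 nm / em 598 nm. Benchmarks: high control S159A mutant with DMSO, low control median of compound wells.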
HTRA1 inhibitor – inhibitors of human serine peptidase HTRA1; Q92743; recombinant HTRA1, FP-rhodamine activity-based probe, fluorescence polarization; inhibition, % at 5.96 µM; hit rate 0.5% among 340,000; in the data active = inhibition above about 36%;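 also: 0% = enzyme with DMSO and 100% = wells lacking enzyme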
PRMT1 inh – blocks human protein arginine methyltransferase 1; Q99873; recombinant PRMT1, activity-based probe fluorescence polarization; inhibition, % at 2.79 µM; hit rate 1.3% among 370,000;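 active = inhibition above about 21% made by adding two undisclosed values, limit read from the data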
SIAE inh – inhibitors of human sialic acid acetylesterase SIAE; SIAE FP-Rh probe binding, fluorescence polarization; inhibition, % at 9.66 µM; Q9HAT2; hit rate 0.69% among 370,000;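 active = inhibition above a cutoff: mean of compounds within the control limits plus 3 SD of those, cut at about 17% in these data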;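 also: 0% = plate median of compound wells and 100% = probe without SIAE protein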
Target sequence (Q9HAT2 whole entry, looked up): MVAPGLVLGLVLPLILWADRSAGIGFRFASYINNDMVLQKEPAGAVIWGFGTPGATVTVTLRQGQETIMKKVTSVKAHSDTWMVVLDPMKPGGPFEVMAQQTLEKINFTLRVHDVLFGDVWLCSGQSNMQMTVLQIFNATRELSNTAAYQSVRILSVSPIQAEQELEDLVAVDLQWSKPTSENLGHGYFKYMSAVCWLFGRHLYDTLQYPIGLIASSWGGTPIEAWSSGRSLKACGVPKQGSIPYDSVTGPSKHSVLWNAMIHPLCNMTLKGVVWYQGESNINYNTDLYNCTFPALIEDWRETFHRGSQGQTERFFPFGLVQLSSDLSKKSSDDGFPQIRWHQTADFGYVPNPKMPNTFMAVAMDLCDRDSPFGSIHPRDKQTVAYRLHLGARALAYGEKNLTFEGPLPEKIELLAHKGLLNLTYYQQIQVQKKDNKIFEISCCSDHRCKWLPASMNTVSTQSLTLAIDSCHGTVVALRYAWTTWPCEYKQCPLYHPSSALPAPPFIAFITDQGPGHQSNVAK
TCR-CD3 inh – human TCR-CD3 binding inhibition; TAMRA-labeled TCR probe fluorescence, biochemical; inhibition, % at 9.4 µM; hit rate 0.37% among 360,000; in the data active = inhibition above about 19%;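 also: recombinant mutant TCR 2C K166C tagged with TAMRA read by polarization; 0% = receptor in buffer alone and 100% = receptor with positive control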
* = called active by the depositor; · = no result shown. Shown are actives, neighbours in structure and some others; about 2.7% of the full set was active somewhere.

SMILES | mABHD4 FP | HTRA1 inhibitor | PRMT1 inh | SIAE inh | TCR-CD3 inh
CC(C)(C)NC(=O)C(c1ccc(C(F)(F)F)cc1)n1c(=O)c(-c2cc3ccccc3[nH]2)nc2ccccc21 (centres undefined) | -10 | · | -1 | -23 | 9
CCC(/C=C1\Sc2ccc(OC)cc2N1CC)=C\c1sc2ccc(OC)cc2[n+]1CCCS(=O)(=O)[O-] | -40 | -106 | 61* | -4 | -59
CCc1nnc(NC(=O)CN2C(=O)/C(=C/c3cc(OC)c(OC)c(OC)c3)SC2=S)s1 | -14 | -15 | 21* | -3 | 2
CCc1nc(SCC(=O)c2cc(C)ccc2C)n[nH]1 | 0 | -9 | 14 | 13 | 6
O=C(O)c1c(C(=O)O)c(-c2ccc(Cl)c(Cl)c2)n2c1CSC2 | -4 | -8 | 30* | -1 | -2
CCOc1c(Br)cc(CNc2ccc3c(c2)OCCO3)cc1OC | 2 | 8 | 2 | 29* | 1
C(=N\Nc1nncc2ccccc12)/c1cccnc1 | 4 | · | 4 | -5 | ·
CC(C)n1c(=O)[nH]c2ccccc21 | 8 | -1 | -1 | -1 | 2
Cc1ccccc1-n1c(SCC(=O)Nc2c(C)cccc2C)nc(O)cc1=O | -16 | -4 | 10 | 6 | -4
O=C(CCCCl)Nc1c2c(nn1-c1ccccc1)CSC2 | 4 | 4 | 23* | 2 | 6
CC1CN2C(c3ccc([N+](=O)[O-])cc3)=CSC2=N1 (centres undefined) | 2 | 5 | 22* | 12 | 10
COc1cc(/C=N/Nc2nc3c(c(=O)n(C)c(=O)n3C)n2Cc2ccccc2)ccc1OC(=O)c1ccco1 | 0 | -2 | 4 | 21* | -5
O=[N+]([O-])c1ccc2c(c1)N([O-])C1(CCCCC1)[N+]2=O | 53* | · | 14 | 13 | 4
N#Cc1c(SCC(=O)Nc2cccc(C(F)(F)F)c2)sc2c(O)cc(=O)[nH]c12 | -30 | -17 | 21* | -30 | 5
COC(=O)C1=C(C)N(Cc2ccco2)C(=O)/C1=C\c1ccc(N(C)C)cc1 | -1 | 4 | -3 | -29 | 11
O=C(N/N=C/c1c(O)n(-c2ccccc2Cl)c(=O)c2ccccc12)c1cccnc1 | 22 | 31 | 3 | 9 | 11
CC(N=Cc1cc([N+](=O)[O-])ccc1O)c1ccccc1 (centres undefined) | 7 | 1 | 0 | 7 | -1
Cc1ccc(C(=O)O)cc1N1C(=O)c2cccc3c([N+](=O)[O-])ccc(c23)C1=O | 17 | 6 | 22* | 11 | 1
O=S(=O)(c1ccc(N2CCOCC2)c(Cl)c1)N1CCOCC1 | 3 | 5 | 0 | -4 | -4
Cc1ccc(NC(=O)COC(=O)c2cc(=O)c3ccccc3o2)cc1F | -1 | 3 | 1 | -5 | 0
CC(=O)c1cnc(-c2ccccn2)s1 | -15 | 2 | 22* | -1 | -2
O=C(Nc1ccc(Cl)cc1)Nc1ccc2c(c1)N1CCN=C1S2 | 5 | 10 | 16 | 19* | -15
Cc1ccc(S(=O)(=O)N2CC[C@@]3(Cc4ccccc4)Cc4ccccc4C[C@@H]23)cc1 | -10 | · | -1 | -4 | ·
O=Cc1ccc(-c2cccs2)s1 | -8 | 1 | -5 | -5 | 2
N#CC1=C(N)Oc2cc(N)ccc2C1c1cccnc1 (centres undefined) | 2 | 1 | 3 | 7 | 1
SMILES | mABHD4 FP | HTRA1 inhibitor | PRMT1 inh | SIAE inh | TCR-CD3 inh
Clc1ccc2nc(-c3ccco3)c(Cc3ccccc3)n2c1 | 2 | · | 24* | 1 | -1
CCN1CCN(Cc2c(O)ccc3c2O/C(=C\C=C\c2ccccc2)C3=O)CC1 | 11 | -3 | 22* | -5 | -3
NC(=O)c1cc(NC(=O)CCNS(=O)(=O)c2cccc(C(F)(F)F)c2)cc(C(N)=O)c1 | 0 | -1 | -1 | -2 | 5
COc1ccc(CN2CCN(Cc3ccc(C)cc3)CC2)c(OC)c1 | 23 | 9 | 3 | -11 | 0
CCCCN(C(=O)c1cc(-c2ccco2)nc2ccccc12)c1c(N)n(CCCC)c(=O)[nH]c1=O | 7 | 4 | 22* | 5 | 18
CCOc1ccc(/C=C2\SC(=S)N(Nc3ccccc3)C2=O)cc1OC | 10 | -11 | 4 | 8 | 1
CN(C)c1ccc(N2C(=O)CSC2=S)cc1 | 29 | 19 | 23* | -15 | -46
Cc1cc(Nc2cccc(Cl)c2)nc(NCc2ccccc2)n1 | 19 | -29 | -1 | 24* | 0
CC1=N/C(=C\c2ccc([N+](=O)[O-])cc2)C(=O)N1c1ccc(C)c(Cl)c1 | -3 | · | -1 | 3 | 3
Oc1ccccc1-c1nnc(COc2ccccc2)o1 | 2 | 11 | 2 | 9 | 34*
COc1ccccc1C(=O)N1CCN(C(=O)[C@@H](Cc2ccccc2)NC(=O)[C@H]2O[C@@H](n3ccc(=O)[nH]c3=O)[C@H](O)[C@@H]2O)CC1 | -5 | · | -10 | -6 | -6
CC1CCN(C(=O)COc2cccc3c2CCN(Cc2ccccc2)C3=O)CC1 | 1 | -9 | 2 | 17* | -4
Cc1ccccc1OCc1nc2ccccc2c(=O)n1/N=C/c1c[nH]c2ccccc12 | -5 | -4 | -3 | 7 | 0
CCCCOc1cccc(C2C(C(=O)c3ccc(C)o3)=C(O)C(=O)N2c2nnc(C)s2)c1 (centres undefined) | -8 | -11 | 23* | -7 | 2
COc1ccc(N2CCN(CCCNC(=O)Cn3c(=O)c4cccn4c4cccnc43)CC2)c(OC)c1 | -9 | · | 0 | 2 | ·
O=c1[nH]c2ccccc2c2oc(CCl)nc12 | 0 | -1 | 21* | 10 | -3
Cc1cc2c(SCc3ccccc3Cl)nc(N)nc2nc1C | -47 | -32 | 24* | -44 | -9
COc1ccc(O)c(/C=N/Nc2nc3ccccc3[nH]2)c1 | 21 | -4 | 2 | 12 | -9
CCOc1ccc(NC(=O)c2cc3ccccc3cc2OC)cc1 | -6 | -28 | 1 | 0 | 9
CCCn1c2ccccc2c2nnc(SCCN3CCOCC3)nc21 | -2 | 11 | 24* | 0 | 2
CC1CC(C)CN(S(=O)(=O)c2ccc(NC(=O)[C@@H]3CCCN3C(=O)c3cccs3)cc2)C1 (some centres undefined) | -3 | -12 | -2 | -10 | 3
COc1cccc(NC(=O)CSc2nc(O)c(C)c(=O)n2-c2ccc(C)cc2)c1 | 6 | -4 | 24* | -7 | -4
CSc1nc(S(C)(=O)=O)nc2[nH]c(=O)[nH]c12 | 0 | 9 | 2 | -1 | -2
CC(C)(C)c1ccc(-c2nnc3sc(-c4ccccn4)nn23)cc1 | 3 | -17 | 22* | 9 | 7
CCCCc1c(O)nc(SCC(=O)Nc2ccc(C)cc2)n(-c2ccc(OC)cc2)c1=O | -1 | 1 | 9 | 4 | -5
O=C1C=CC2C3C(=O)N(c4ccccc4)C(=O)C3C1N2Cc1ccccc1 (centres undefined) | -13 | 0 | 24* | -1 | -1
